{"source": "paper PMC6445238", "about": "(Drug Design, Development and Therapy, 2019)", "key": {"Multiple ascending dose": {"experiment": "Multiple ascending dose", "type": "in vivo, human", "conditions": "for CSF KM-819 concentration: day 7, 1 hour postdose", "summary_of_the_method": "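Plasma was sampled on day 1 predose and at 0.25–12 h, on days 2–6 predose, and on day 7 predose and at 0.25–24 h. CSF was taken by lumbar puncture on day 1 predose and on day 7, 1 h after the last dose. Plasma was measured by UPLC-MS/MS with a deuterated internal standard, linear over 2–20,000 ng/mL (LOQ 2 ng/mL). Parameters came from non-compartmental analysis. Accumulation index = day 7 AUCtau and Cmax,ss over day 1 AUC0–24 and Cmax.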"}, "[1]": {"experiment": "MAD study, safety and tolerability", "type": "in vivo, human", "conditions": "young, N=6", "summary_of_the_method": "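MAD cohorts were 6 active and 2 placebo healthy males, dosed once daily for 7 days, confined day −1 to day 8, with follow-up on day 14. Safety was monitored by vital signs, clinical labs, 12-lead ECG, physical exams, and AEs reported by subjects or observed by investigators. AEs were coded with MedDRA 19.1. Counts are given as subjects with AEs, % of the safety population. Placebo subjects were pooled.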"}}, "note": "Entries after “also recorded” stand apart in the source; their conditions may differ.", "data": [{"smiles": "Cc1nn(Cc2ccc(Br)cc2)c(C)c1NC(=O)CSc1ccccc1", "note": "[KM-819]", "values": [{"measurement": "AUC0–24, geometric mean (CV%)", "setting": "Multiple ascending dose; 30 mg QD, day 1, young", "result": "1,761 (21.3) ng·h/mL"}, {"measurement": "Cmax, geometric mean (CV%)", "setting": "Multiple ascending dose; 30 mg QD, day 1, young", "result": "512.0 (30.9) ng/mL"}, {"measurement": "Tmax, median (min–max)", "setting": "Multiple ascending dose; 30 mg QD, day 1, young", "result": "2.00 (1.00–6.00) h"}, {"measurement": "CSF KM-819 concentration", "setting": "Multiple ascending dose; 30 mg QD", "result": "no CSF KM-819 concentrations were measurable"}, {"measurement": "AUCtau, geometric mean (CV%)", "setting": "Multiple ascending dose; 30 mg QD, day 7, young", "result": "1,572 (24.8) ng·h/mL"}, {"measurement": "Cmax,ss, geometric mean (CV%)", "setting": "Multiple ascending dose; 30 mg QD, day 7, young", "result": "418.5 (51.7) ng/mL"}, {"measurement": "Tmax,ss, median (min–max)", "setting": "Multiple ascending dose; 30 mg QD, day 7, young", "result": "2.00 (1.00–6.00) h"}, {"measurement": "AUC0–24, geometric mean (CV%)", "setting": "Multiple ascending dose; 100 mg QD, day 1, young", "result": "3,735 (38.5) ng·h/mL"}, {"measurement": "Cmax, geometric mean (CV%)", "setting": "Multiple ascending dose; 100 mg QD, day 1, young", "result": "1,009 (33.0) ng/mL"}, {"measurement": "Tmax, median (min–max)", "setting": "Multiple ascending dose; 100 mg QD, day 1, young", "result": "2.00 (1.00–4.00) h"}, {"measurement": "mean CSF/Cmax ratio", "setting": "Multiple ascending dose; 100 mg QD, day 7, CSF 1 hour postdose", "result": 0.067, "unit": "%"}, {"measurement": "AUCtau, geometric mean (CV%)", "setting": "Multiple ascending dose; 100 mg QD, day 7, young", "result": "3,477 (17.9) ng·h/mL"}, {"measurement": "Cmax,ss, geometric mean (CV%)", "setting": "Multiple ascending dose; 100 mg QD, day 7, young", "result": "1,012 (39.5) ng/mL"}, {"measurement": "Cmin,ss, geometric mean (CV%)", "setting": "Multiple ascending dose; 100 mg QD, day 7, young", "result": "9.983 (31.1) ng/mL"}, {"measurement": "Tmax,ss, median (min–max)", "setting": "Multiple ascending dose; 100 mg QD, day 7, young", "result": "3.00 (1.00–4.00) h"}, {"measurement": "Cmax,ss in elderly relative to young", "setting": "Multiple ascending dose; 200 mg QD for 7 days, day 7", "result": 191, "unit": "%"}, {"measurement": "plasma exposure (AUCtau) in elderly relative to young", "setting": "Multiple ascending dose; 200 mg QD for 7 days, day 7", "result": 102, "unit": "%"}, {"measurement": "AUC0–24, geometric mean (CV%)", "setting": "Multiple ascending dose; 200 mg QD, day 1, elderly", "result": "17,590 (53.3) ng·h/mL"}, {"measurement": "Cmax, geometric mean (CV%)", "setting": "Multiple ascending dose; 200 mg QD, day 1, elderly", "result": "3,542 (76.4) ng/mL"}, {"measurement": "Tmax, median (min–max)", "setting": "Multiple ascending dose; 200 mg QD, day 1, elderly", "result": "2.00 (1.00–6.00) h"}, {"measurement": "AUC0–24, geometric mean (CV%)", "setting": "Multiple ascending dose; 200 mg QD, day 1, young", "result": "6,485 (62.2) ng·h/mL"}, {"measurement": "Cmax, geometric mean (CV%)", "setting": "Multiple ascending dose; 200 mg QD, day 1, young", "result": "1,465 (77.2) ng/mL"}, {"measurement": "Tmax, median (min–max)", "setting": "Multiple ascending dose; 200 mg QD, day 1, young", "result": "3.00 (2.00–6.00) h"}, {"measurement": "mean CSF/Cmax ratio", "setting": "Multiple ascending dose; 200 mg QD, day 7, CSF 1 hour postdose, elderly", "result": 0.032, "unit": "%"}, {"measurement": "mean CSF/Cmax ratio", "setting": "Multiple ascending dose; 200 mg QD, day 7, CSF 1 hour postdose, young", "result": 0.074, "unit": "%"}, {"measurement": "AUCtau, geometric mean (CV%)", "setting": "Multiple ascending dose; 200 mg QD, day 7, elderly", "result": "16,250 (34.1) ng·h/mL"}, {"measurement": "Cmax,ss, geometric mean (CV%)", "setting": "Multiple ascending dose; 200 mg QD, day 7, elderly", "result": "3,231 (52.5) ng/mL"}, {"measurement": "Cmin,ss, geometric mean (CV%)", "setting": "Multiple ascending dose; 200 mg QD, day 7, elderly", "result": "44.82 (48.3) ng/mL"}, {"measurement": "Tmax,ss, median (min–max)", "setting": "Multiple ascending dose; 200 mg QD, day 7, elderly", "result": "2.00 (1.00–4.00) h"}, {"measurement": "AUCtau, geometric mean (CV%)", "setting": "Multiple ascending dose; 200 mg QD, day 7, young", "result": "8,023 (7.7) ng·h/mL"}, {"measurement": "Cmax,ss, geometric mean (CV%)", "setting": "Multiple ascending dose; 200 mg QD, day 7, young", "result": "1,111 (64.3) ng/mL"}, {"measurement": "Cmin,ss, geometric mean (CV%)", "setting": "Multiple ascending dose; 200 mg QD, day 7, young", "result": "32.44 (19.4) ng/mL"}, {"measurement": "Tmax,ss, median (min–max)", "setting": "Multiple ascending dose; 200 mg QD, day 7, young", "result": "4.00 (4.00–4.00) h"}, {"measurement": "AUC0–24, geometric mean (CV%)", "setting": "Multiple ascending dose; 400 mg QD, day 1, young", "result": "11,260 (37.1) ng·h/mL"}, {"measurement": "Cmax, geometric mean (CV%)", "setting": "Multiple ascending dose; 400 mg QD, day 1, young", "result": "3,163 (50.7) ng/mL"}, {"measurement": "Tmax, median (min–max)", "setting": "Multiple ascending dose; 400 mg QD, day 1, young", "result": "2.00 (1.00–6.00) h"}, {"measurement": "mean CSF/Cmax ratio", "setting": "Multiple ascending dose; 400 mg QD, day 7, CSF 1 hour postdose", "result": 0.049, "unit": "%"}, {"measurement": "AUCtau, geometric mean (CV%)", "setting": "Multiple ascending dose; 400 mg QD, day 7, young", "result": "19,530 (96.4) ng·h/mL"}, {"measurement": "Cmax,ss, geometric mean (CV%)", "setting": "Multiple ascending dose; 400 mg QD, day 7, young", "result": "3,172 (37.9) ng/mL"}, {"measurement": "Cmin,ss, geometric mean (CV%)", "setting": "Multiple ascending dose; 400 mg QD, day 7, young", "result": "75.14 (28.4) ng/mL"}, {"measurement": "Tmax,ss, median (min–max)", "setting": "Multiple ascending dose; 400 mg QD, day 7, young", "result": "2.00 (0.50–4.00) h"}, {"measurement": "dose proportionality of plasma exposure (AUC) after repeated dosing", "setting": "Multiple ascending dose; 30–400 mg QD for 7 days, day 7", "result": "approximately dose-proportional; also recorded: dose-proportional increase"}, {"measurement": "variability (CV%) of AUCtau and Cmax,ss", "setting": "Multiple ascending dose; MAD", "result": "up to 96%"}, {"measurement": "dose proportionality of AUC and Cmax after a single dose", "setting": "Multiple ascending dose; MAD, day 1", "result": "less than dose-proportional increase"}, {"measurement": "dose proportionality of Cmax after repeated dosing", "setting": "Multiple ascending dose; MAD, day 7", "result": "less than dose-proportional increase"}, {"measurement": "dose proportionality of Cmin after repeated dosing", "setting": "Multiple ascending dose; MAD, day 7", "result": "slightly more than dose-proportional increase"}, {"measurement": "Estimated mean slope, dose proportionality power model, Cmin,ss", "setting": "Multiple ascending dose; MAD, day 7, N=21", "result": 1.1852}, {"measurement": "mean CSF/Cmax ratio", "setting": "Multiple ascending dose; each cohort", "result": "less than 0.1%"}, {"measurement": "time to steady-state (trough) concentrations", "setting": "Multiple ascending dose; repeated QD dosing, each group", "result": 5, "unit": "days"}, {"measurement": "CSF KM-819 concentration", "setting": "Multiple ascending dose; ≥100 mg QD", "result": "measurable in more than half of the CSF samples"}, {"measurement": "Abdominal discomfort, number of subjects (%)", "setting": "[1]; 30 mg QD 7 days", "result": 0}, {"measurement": "Abdominal pain, number of subjects (%)", "setting": "[1]; 30 mg QD 7 days", "result": 0}, {"measurement": "Anxiety, number of subjects (%)", "setting": "[1]; 30 mg QD 7 days", "result": 0}, {"measurement": "Back pain, number of subjects (%)", "setting": "[1]; 30 mg QD 7 days", "result": 0}, {"measurement": "Diarrhea, number of subjects (%)", "setting": "[1]; 30 mg QD 7 days", "result": 0}, {"measurement": "Dizziness, number of subjects (%)", "setting": "[1]; 30 mg QD 7 days", "result": "1 (16.7)"}, {"measurement": "Epistaxis, number of subjects (%)", "setting": "[1]; 30 mg QD 7 days", "result": 0}, {"measurement": "Erythema of eyelid, number of subjects (%)", "setting": "[1]; 30 mg QD 7 days", "result": 0}, {"measurement": "Erythema, number of subjects (%)", "setting": "[1]; 30 mg QD 7 days", "result": 0}, {"measurement": "Headache, number of subjects (%)", "setting": "[1]; 30 mg QD 7 days", "result": "2 (33.3)"}, {"measurement": "Hyperbilirubinemia, number of subjects (%)", "setting": "[1]; 30 mg QD 7 days", "result": 0}, {"measurement": "Hyperhidrosis, number of subjects (%)", "setting": "[1]; 30 mg QD 7 days", "result": 0}, {"measurement": "Hypoesthesia, number of subjects (%)", "setting": "[1]; 30 mg QD 7 days", "result": 0}, {"measurement": "Insomnia, number of subjects (%)", "setting": "[1]; 30 mg QD 7 days", "result": 0}, {"measurement": "Muscle hemorrhage, number of subjects (%)", "setting": "[1]; 30 mg QD 7 days", "result": 0}, {"measurement": "Musculoskeletal stiffness, number of subjects (%)", "setting": "[1]; 30 mg QD 7 days", "result": 0}, {"measurement": "Nausea, number of subjects (%)", "setting": "[1]; 30 mg QD 7 days", "result": "2 (33.3)"}, {"measurement": "Neck pain, number of subjects (%)", "setting": "[1]; 30 mg QD 7 days", "result": 0}, {"measurement": "Oropharyngeal pain, number of subjects (%)", "setting": "[1]; 30 mg QD 7 days", "result": 0}, {"measurement": "Subjects with any TEAEs, number of subjects (%)", "setting": "[1]; 30 mg QD 7 days", "result": "2 (33.3)"}, {"measurement": "Vomiting, number of subjects (%)", "setting": "[1]; 30 mg QD 7 days", "result": "2 (33.3)"}, {"measurement": "Abdominal discomfort, number of subjects (%)", "setting": "[1]; 100 mg QD 7 days", "result": 0}, {"measurement": "Abdominal pain, number of subjects (%)", "setting": "[1]; 100 mg QD 7 days", "result": 0}, {"measurement": "Anxiety, number of subjects (%)", "setting": "[1]; 100 mg QD 7 days", "result": 0}, {"measurement": "Back pain, number of subjects (%)", "setting": "[1]; 100 mg QD 7 days", "result": "2 (33.3)"}, {"measurement": "Diarrhea, number of subjects (%)", "setting": "[1]; 100 mg QD 7 days", "result": 0}, {"measurement": "Dizziness, number of subjects (%)", "setting": "[1]; 100 mg QD 7 days", "result": "1 (16.7)"}, {"measurement": "Epistaxis, number of subjects (%)", "setting": "[1]; 100 mg QD 7 days", "result": 0}]}]}
